Drawing on ChEMBL document CHEMBL4808167, “Design, Synthesis, and Evaluation of Small Molecule Gαq/11 Protein Inhibitors for the Treatment of Uveal Melanoma” (J Med Chem, 2021), this text covers IC50 and inhibition for 49 molecules.

Experiment [1] in a line: Antiproliferative activity against human MP41 cells assessed as inhibition of cell growth after 72 hrs by CCK8 assay. The class given is functional, cell-based. To be noted: MP41, 72 h. The procedure, abridged: (§1)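 92.1 or MP41 cells in RPMI-1640 with 10% FBS were seeded at 3 × 10³ cells/well. Exposed to serial concentrations for 72 h at 37 °C, 5% CO₂. CCK-8 added for 1−4 h, absorbance read at 450 nm. IC₅₀ from concentration−response curve fit, mean ± SD.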
(In general: Tetrazolium assays rely on reduction of a dye to a coloured formazan, in cell work by metabolically active cells.)

Experiment [2] addresses GNAQ/GNA11 (Homo sapiens) (UniProt P50148+P29992). The experiment is described as follows: Inhibition of Galphaq/11 (unknown origin) expressed in CHO cells coexpressing M1 receptor assessed as reduction in carbachol-induced IP1 accumulation at 10 uM preincubated for 1 hr followed by carbachol stimulation and measured after 1 hr by HTRF assay relative to control. Particulars: time 2.0 hrs. The class given is cell-based.

Experiment [3] can be described thus: Antiproliferative activity against human 92.1 cells assessed as inhibition of cell growth after 72 hrs by CCK8 assay. To be noted: Homo sapiens, 921, 72 h. The class given is functional, cell-based. The procedure, abridged:
as §1

Structures are written as SMILES.

The IC50 is the concentration that gives 50% inhibition. By inhibition is commonly meant the change of the read-out against control, counted positive when it falls. In the case of `CC(C)C(=O)N1CCn2cc(-c3ccccc3)nc2[C@@H]1C(C)C`, the IC50 in experiment [1] and in experiment [3] was more than 100 µM each time. Besides, in experiment [2], the inhibition came out at 9.9%.
Consider `C[C@@H](O)[C@H](N)C(=O)N1CCn2cc(-c3ccccc3)nc2[C@@H]1CC1CCCCC1`, for which the IC50 in experiment [1] and in experiment [3] was more than 100 µM in each case. Also, the inhibition in experiment [2] is 10.7%.
On to `O=C(CCS)N1CCn2cc(-c3ccccc3)nc2[C@@H]1CC1CCCCC1`, for which the IC50 was more than 100 µM in experiment [1] and 29.1 µM in experiment [3]. The inhibition in experiment [2] came to 19.8%.
For the molecule `CN[C@@H](CS)C(=O)N1CCn2cc(-c3ccccc3)nc2[C@H]1C(C)C`, the IC50 in experiment [1] and in experiment [3] was more than 100 µM throughout. The inhibition in experiment [2] is 30.5%.
As to `CC(C)[C@H]1c2nc(-c3ccccc3)cn2CCN1C(=O)[C@@H](N)CS`, the IC50 in experiment [1] was more than 100 µM; in experiment [3], 65.7 µM. The inhibition in experiment [2] stood at 33.9%.
On to `CC(C)[C@@H]1c2nc(-c3ccccc3)cn2CCN1C(=O)[C@@H](N)Cc1ccc(O)cc1`, for which the IC50 in experiment [1] was 97.6 µM; in experiment [3], more than 100 µM. Besides, the inhibition in experiment [2] amounted to 18%.
In the same order, the values of `CC(C)C[C@@H]1c2nc(-c3ccccc3)cn2CCN1C(=O)[C@@H](N)CO` are more than 100 µM, more than 100 µM and 4%.
Turning to `C[C@H](N)C(=O)N1CCn2cc(-c3ccccc3)nc2[C@@H]1CC1CCCCC1`, the results for the IC50 in experiment [1] and in experiment [3] were 95.9 µM and 35.5 µM, respectively. In addition, the inhibition in experiment [2] is 17.1%.
For the molecule `CN(C)[C@@H](CS)C(=O)N1CCn2cc(-c3ccccc3)nc2[C@@H]1CC1CCCCC1`, the IC50 in experiment [1] and in experiment [3] was more than 100 µM in each case. The inhibition in experiment [2] was determined as 11.9%.
In the case of `CC(C)C(=O)N1CCn2cc(-c3ccccc3)nc2[C@H]1C(C)C`, the half-maximal inhibitory concentration (IC50) in experiment [1] and in experiment [3] was more than 100 µM throughout. In experiment [2], the inhibition worked out at 14.4%.
In the case of `NCCCC[C@H](N)C(=O)N1CCn2cc(-c3ccccc3)nc2[C@@H]1CC1CCCCC1`, the IC50 in experiment [1] and in experiment [3] was more than 100 µM each time. Besides, the inhibition in experiment [2] was found to be 36.8%.
Turning to `CC(C)C(=O)N1CCn2cc(-c3ccccc3)nc2[C@@H]1CC1CCCCC1`, the IC50 in experiment [1] was more than 100 µM; in experiment [3], 42.3 µM. The inhibition in experiment [2] came to 44.2%.
In the same order, the values of `NC(=O)CC[C@H](N)C(=O)N1CCn2cc(-c3ccccc3)nc2[C@@H]1CC1CCCCC1` are more than 100 µM, 87.2 µM and 18.5%.
As for `CC(C)C[C@H](N)C(=O)N1CCn2cc(-c3ccccc3)nc2[C@@H]1CC1CCCCC1`, the IC50 worked out at 33.5 µM in experiment [1] and 55.4 µM in experiment [3]. Moreover, in experiment [2], the inhibition was 15.9%.
For `C[C@@H]1c2nc(-c3ccccc3)cn2CCN1C(=O)[C@@H](N)CS` the same measures were more than 100 µM, more than 100 µM and 6%.
Take `NCC(=O)N1CCn2cc(-c3ccccc3)nc2[C@@H]1CC1CCCCC1`: the IC50 in experiment [1] was more than 100 µM; in experiment [3] it was 19.3 µM. Also, the inhibition in experiment [2] turned out to be 21.9%.
Turning to `CC(C)C[C@@H]1c2nc(-c3ccccc3)cn2CCN1C(=O)[C@@H](N)CS`, the IC50 in experiment [1] was 47.7 µM; in experiment [3], 64.1 µM. In addition, in experiment [2], the inhibition came out at 50.4%.
In the same order, the values of `CN[C@@H](CS)C(=O)N1CCn2cc(-c3ccccc3)nc2[C@@H]1CC1CCCCC1` are 27.8 µM, 24 µM and 30%.
In the same order, the values of `CN[C@@H](CS)C(=O)N1CCn2cc(-c3ccccc3)nc2[C@@H]1C(C)C` are more than 100 µM, 45 µM and 11.5%.
With `N[C@@H](CO)C(=O)N1CCn2cc(-c3ccccc3)nc2[C@@H]1CC1CCCCC1`, the IC50 was more than 100 µM in experiment [1] and 78.4 µM in experiment [3]. Also, in experiment [2], the inhibition was determined as 29.3%.
With `CCN(CC)[C@@H](CS)C(=O)N1CCn2cc(-c3ccccc3)nc2[C@@H]1CC1CCCCC1`, the IC50 in experiment [1] and in experiment [3] was more than 100 µM throughout. In addition, the inhibition in experiment [2] was 24.2%.
In the case of `CC(C)C[C@@H]1c2nc(-c3ccccc3)cn2CCN1C(=O)[C@@H](N)CCCCN`, the IC50 in experiment [1] and in experiment [3] was more than 100 µM in each case. Moreover, the inhibition in experiment [2] was found to be 1.3%.
On to `N[C@@H](CC(=O)O)C(=O)N1CCn2cc(-c3ccccc3)nc2[C@@H]1CC1CCCCC1`, for which the IC50 in experiment [1] and in experiment [3] was more than 100 µM throughout. Also, in experiment [2], the inhibition is 10.2%.
Regarding `CC(C)[C@H](N)C(=O)N1CCn2cc(-c3ccccc3)nc2[C@@H]1CC1CCCCC1`, the half-maximal inhibitory concentration (IC50) in experiment [1] worked out at 83 µM; in experiment [3], 40.3 µM. In experiment [2], the inhibition amounted to 21.7%.
In the same order, the values of `C[C@H](O)C(=O)N1CCn2cc(-c3ccccc3)nc2[C@@H]1CC1CCCCC1` are 56.3 µM, more than 100 µM and 22.5%.
In the same order, the values of `C[C@H]1c2nc(-c3ccccc3)cn2CCN1C(=O)[C@@H](N)CS` are more than 100 µM, more than 100 µM and 24.4%.
In the same order, the values of `CC(C)[C@@H]1c2nc(-c3ccccc3)cn2CCN1C(=O)[C@@H](N)CCCCN` are more than 100 µM, more than 100 µM and 11.7%.
As for `NC(=O)C[C@H](N)C(=O)N1CCn2cc(-c3ccccc3)nc2[C@@H]1CC1CCCCC1`, the half-maximal inhibitory concentration (IC50) in experiment [1] and in experiment [3] was more than 100 µM in each case. Also, the inhibition in experiment [2] stood at 19.8%.
On to `CC(C)[C@@H]1c2nc(-c3ccccc3)cn2CCN1C(=O)[C@@H](N)CS`, for which the values for the 50% inhibitory concentration (IC50) in experiment [1] and in experiment [3] were more than 100 µM and 62.7 µM, respectively. Besides, in experiment [2], the inhibition was 48.4%.
As for `CC[C@@H](C)[C@H](N)C(=O)N1CCn2cc(-c3ccccc3)nc2[C@H]1CC(C)C`, the IC50 in experiment [1] and in experiment [3] was more than 100 µM in each case. For the same molecule, the inhibition in experiment [2] amounted to 6.5%.
Turning to `CC(C)[C@H]1c2nc(-c3ccccc3)cn2CCN1C(=O)[C@@H](N)CO`, the IC50 in experiment [1] and in experiment [3] was more than 100 µM each time. The inhibition in experiment [2] was determined as 2.8%.
As to `CC[C@@H](C)[C@H](N)C(=O)N1CCn2cc(-c3ccccc3)nc2[C@H]1C(C)C`, the IC50 in experiment [1] was 97.2 µM; in experiment [3] it was more than 100 µM. Moreover, the inhibition in experiment [2] is 0.96%.
For `N=C(N)NCCC[C@H](N)C(=O)N1CCn2cc(-c3ccccc3)nc2[C@@H]1CC1CCCCC1` the same measures were more than 100 µM, more than 100 µM and 6.2%.
For `CSCC[C@H](N)C(=O)N1CCn2cc(-c3ccccc3)nc2[C@@H]1CC1CCCCC1` the same measures were more than 100 µM, 42 µM and 12.4%.
Take `CC(C)[C@@H]1c2nc(-c3ccccc3)cn2CCN1C(=O)[C@@H](N)CO`: the IC50 in experiment [1] and in experiment [3] was more than 100 µM throughout. Further, in experiment [2], the inhibition was 9.5%.
For `N[C@@H](CS)C(=O)N1CCn2cc(-c3ccccc3)nc2[C@@H]1Cc1ccccc1`, the IC50 in experiment [1] amounted to 19.8 µM; in experiment [3] it was 45.2 µM. Besides, the inhibition in experiment [2] was found to be 22.9%.
For `CN[C@@H](CS)C(=O)N1CCn2cc(-c3ccccc3)nc2[C@H]1CC(C)C` the same measures were 59.3 µM, more than 100 µM and 13.2%.
As to `CC[C@H](C)C(=O)N1CCn2cc(-c3ccccc3)nc2[C@@H]1C(C)C`, the half-inhibitory concentration (IC50) in experiment [1] and in experiment [3] was more than 100 µM each time. In addition, in experiment [2], the inhibition is 12.9%.
As to `N[C@@H](Cc1c[nH]cn1)C(=O)N1CCn2cc(-c3ccccc3)nc2[C@@H]1CC1CCCCC1`, the figures for the IC50 in experiment [1] and in experiment [3] were more than 100 µM and 91.9 µM, respectively. Moreover, the inhibition in experiment [2] amounted to 24.7%.
With `CC(C)[C@H]1c2nc(-c3ccccc3)cn2CCN1C(=O)[C@@H](N)Cc1ccc(O)cc1`, the half-inhibitory concentration (IC50) in experiment [1] and in experiment [3] was more than 100 µM each time. The inhibition in experiment [2] came out at 6.6%.
`N[C@@H](Cc1c[nH]c2ccccc12)C(=O)N1CCn2cc(-c3ccccc3)nc2[C@@H]1CC1CCCCC1`: the results for the IC50 in experiment [1] and in experiment [3] were 15.6 µM and 20.6 µM, respectively. The inhibition in experiment [2] is 7.4%.
In the case of `CC[C@H](C)C(=O)N1CCn2cc(-c3ccccc3)nc2[C@H]1C(C)C`, the IC50 in experiment [1] and in experiment [3] was more than 100 µM in each case. For the same molecule, the inhibition in experiment [2] came to 11.8%.
On to `N[C@@H](CCC(=O)O)C(=O)N1CCn2cc(-c3ccccc3)nc2[C@@H]1CC1CCCCC1`, for which the IC50 in experiment [1] and in experiment [3] was more than 100 µM throughout. The inhibition in experiment [2] amounted to 16.2%.
Consider `CC(C)C[C@@H]1c2nc(-c3ccccc3)cn2CCN1C(=O)[C@@H](N)Cc1ccc(O)cc1`, for which the IC50 in experiment [1] and in experiment [3] was more than 100 µM in each case. Further, the inhibition in experiment [2] was 3.7%.
For the molecule `CC[C@H](C)C(=O)N1CCn2cc(-c3ccccc3)nc2[C@@H]1CC1CCCCC1`, the values for the IC50 in experiment [1] and in experiment [3] were 79 µM and 27.4 µM, respectively. Besides, the inhibition in experiment [2] came out at 47.1%.
For `N[C@@H](Cc1ccccc1)C(=O)N1CCn2cc(-c3ccccc3)nc2[C@@H]1CC1CCCCC1` the same measures were 25.5 µM, 30.1 µM and 21.2%.
Regarding `C[C@@H](CS)C(=O)N1CCn2cc(-c3ccccc3)nc2[C@@H]1CC1CCCCC1`, the concentration for half-maximal inhibition (IC50) in experiment [1] is more than 100 µM; in experiment [3], 33.1 µM. Also, the inhibition in experiment [2] was found to be 25.6%.
For `CC[C@H](C)C(=O)N1CCn2cc(-c3ccccc3)nc2[C@H]1CC(C)C` the same measures were 85.8 µM, 84.4 µM and 1.1%.
As for `CC[C@@H](C)[C@H](N)C(=O)N1CCn2cc(-c3ccccc3)nc2[C@@H]1C(C)C`, the IC50 in experiment [1] and in experiment [3] was more than 100 µM each time. For the same molecule, the inhibition in experiment [2] was determined as 1.8%.
